Laboratory results taken from ChEMBL document CHEMBL1145465, “PhoU is a persistence switch involved in persister formation and tolerance to multiple antibiotics and stresses in Escherichia coli” (2007).
≈ marks a conversion by molar mass, not a printed value. Calls of active or inactive are those of the source. No cut-off for these calls is given here.

Tests used:
Escherichia coli [1] = assay: Antibacterial activity against Escherichia coli K12 PhoU wild type W3110 assessed as cell count in log phase at […] after 6 days; format: functional, organism-based
Escherichia coli [2] = assay: Antibacterial activity against Escherichia coli K12 containing PhoU mutant assessed as bacterial killing log phase at 3 ug/ml after 6 days; format: functional
Escherichia coli [3] = assay: Antibacterial activity against Escherichia coli K12 PhoU wild type W3110 assessed as cell count in stationary phase at 2 mg/ml after 6 days
Escherichia coli [4] = assay: Antibacterial activity against Escherichia coli K12 containing PhoU mutant assessed as bacterial killing stationary phase at 2 mg/ml after 6 days
Escherichia coli [5] = assay: Antibacterial activity against Escherichia coli K12 PhoU wild type W3110 at 50 ug/ml after 48 hrs by disc diffusion method; format: functional
Summary of the method: (§1)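 Kirby-Bauer disc assay. Log-phase LB broth culture (10⁸ bacteria) was spread on LB agar for confluent growth. 7 mm nitrocellulose discs soaked in antibiotic solution at the listed concentration were placed on the agar. Inhibition zone diameter (mm) was measured after 48 h at 37°C.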

Escherichia coli [6] = assay: Antibacterial activity against Escherichia coli K12 mutant JHU313 at 50 ug/ml after 48 hrs by disc diffusion method; format: functional
Summary of the method: (§2)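 Kirby-Bauer disc assay: log-phase LB culture was spread on LB agar for confluent growth. 7-mm nitrocellulose discs were soaked in antibiotic at the listed concentration and placed on the agar. After 48 h at 37°C, the diameter of the inhibition zone was measured in mm.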

Escherichia coli [7] = assay: Antibacterial activity against Escherichia coli K12 mutant JHU313 containing plasmid PhoU at 50 ug/ml after 48 hrs by disc diffusion method; format: functional; summary of the method: as §2
Escherichia coli [8] = assay: Antibacterial activity against Escherichia coli K12 mutant JHU313 containing plasmid vector at 50 ug/ml after 48 hrs by disc diffusion method; format: functional
Summary of the method: (§3)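 Kirby-Bauer paper-disc assay: log-phase E. coli (10⁸ bacteria) grown in LB broth, spread on LB agar for confluent growth; 7 mm nitrocellulose discs soaked with antibiotic solution at the listed concentration (μg/ml) placed on surface; incubated 37°C for 48 h; diameter of growth-inhibition zone measured in mm. Strain is the phoU transposon mutant transformed by electroporation with empty vector control.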

Escherichia coli [9] = assay: Antibacterial activity against Escherichia coli K12 PhoU wild type W3110 at 12.5 ug/ml after 48 hrs by disc diffusion method; format: functional; summary of the method: as §1
Escherichia coli [10] = assay: Antibacterial activity against Escherichia coli K12 mutant JHU313 at 12.5 ug/ml after 48 hrs by disc diffusion method; format: functional; summary of the method: as §2
Escherichia coli [11] = assay: Antibacterial activity against Escherichia coli K12 mutant JHU313 containing plasmid PhoU at 12.5 ug/ml after 48 hrs by disc diffusion method; format: functional; summary of the method: as §2
Escherichia coli [12] = assay: Antibacterial activity against Escherichia coli K12 mutant JHU313 containing plasmid vector at 12.5 ug/ml after 48 hrs by disc diffusion method; format: functional; summary of the method: as §2
Escherichia coli [13] = assay: Antibacterial activity against Escherichia coli K12 PhoU wild type W3110 at 25 ug/ml after 48 hrs by disc diffusion method; format: functional; summary of the method: as §1
Escherichia coli [14] = assay: Antibacterial activity against Escherichia coli K12 mutant JHU313 at 25 ug/ml after 48 hrs by disc diffusion method; format: functional; summary of the method: as §2
Escherichia coli [15] = assay: Antibacterial activity against Escherichia coli K12 mutant JHU313 containing plasmid PhoU at 25 ug/ml after 48 hrs by disc diffusion method; format: functional; summary of the method: as §2
Escherichia coli [16] = assay: Antibacterial activity against Escherichia coli K12 mutant JHU313 containing plasmid vector at 25 ug/ml after 48 hrs by disc diffusion method; format: functional; summary of the method: as §3
Escherichia coli [17] = assay: Antibacterial activity against Escherichia coli K12 PhoU wild type W3110 at 2 ug/ml after 48 hrs by disc diffusion method; format: functional
Summary of the method: (§4)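 Kirby-Bauer disc assay. Log-phase LB culture (10⁸ bacteria) was spread for confluent growth on LB agar. 7 mm nitrocellulose discs soaked in antibiotic at the listed concentrations were laid on the agar. Inhibition zone diameter (mm) was measured after 48 h at 37°C.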

Escherichia coli [18] = assay: Antibacterial activity against Escherichia coli K12 mutant JHU313 at 2 ug/ml after 48 hrs by disc diffusion method; format: functional; summary of the method: as §2
Escherichia coli [19] = assay: Antibacterial activity against Escherichia coli K12 mutant JHU313 containing plasmid PhoU at 2 ug/ml after 48 hrs by disc diffusion method; format: functional; summary of the method: as §2
Escherichia coli [20] = assay: Antibacterial activity against Escherichia coli K12 PhoU wild type W3110 at 1 ug/ml after 48 hrs by disc diffusion method
Escherichia coli [21] = assay: Antibacterial activity against Escherichia coli K12 PhoU wild type W3110 after 16 hrs by serial dilution method; format: functional; settings: K12, 16 h
Summary of the method: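 Serial twofold antibiotic dilutions in LB broth; log-phase inoculum 10⁶ to 10⁷ bacteria/ml; 16 h at 37°C. MIC was the lowest concentration with no visible growth. MBC was the concentration giving a 100-fold CFU drop below the seeded inoculum.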

Escherichia coli [22] = assay: Antibacterial activity against Escherichia coli K12 mutant JHU313 after 16 hrs by serial dilution method; format: functional; settings: K12, 16 h
Summary of the method: (§5)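 Twofold serial antibiotic dilutions in LB broth were seeded with 10⁶–10⁷ bacteria/ml from log-phase culture and incubated 16 h at 37°C. MIC was taken as the lowest concentration with no visible growth. MBC was taken as the concentration giving a 100-fold CFU drop from the inoculum.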

Escherichia coli [23] = assay: Antibacterial activity against Escherichia coli K12 mutant JHU313 containing plasmid PhoU after 16 hrs by serial dilution method; format: functional; settings: K12, 16 h; summary of the method: as §5
Escherichia coli [24] = assay: Antibacterial activity against Escherichia coli K12 mutant JHU313 containing plasmid vector after 16 hrs by serial dilution method; format: functional; settings: K12, 16 h; summary of the method: as §5
Escherichia coli [25] = assay: Antibacterial activity against Escherichia coli K12 mutant JHU313 containing plasmid vector at 2 ug/ml after 48 hrs by disc diffusion method; format: functional; summary of the method: as §2
Escherichia coli [26] = assay: Antibacterial activity against Escherichia coli K12 PhoU wild type W3110 at 0.5 ug/ml after 48 hrs by disc diffusion method; format: functional; summary of the method: as §4
Escherichia coli [27] = assay: Antibacterial activity against Escherichia coli K12 mutant JHU313 at 0.5 ug/ml after 48 hrs by disc diffusion method; format: functional; summary of the method: as §2
Escherichia coli [28] = assay: Antibacterial activity against Escherichia coli K12 mutant JHU313 containing plasmid PhoU at 0.5 ug/ml after 48 hrs by disc diffusion method; format: functional; summary of the method: as §2
Escherichia coli [29] = assay: Antibacterial activity against Escherichia coli K12 mutant JHU313 containing plasmid vector at 0.5 ug/ml after 48 hrs by disc diffusion method; format: functional; summary of the method: as §2
Escherichia coli [30] = system: Escherichia coli
Escherichia coli [31] = system: Escherichia coli; remark: listed apart in the source
Escherichia coli [32] = system: Escherichia coli; remark: listed apart in the source

For `NC(=O)c1cnccn1` [PYRAZINAMIDE], the Activity (Escherichia coli [1]) was “Active”, the CFU (Escherichia coli [2]) was 1 10^6/ml and the CFU (Escherichia coli [3]) was 6.7 10^6/ml. For the same compound, the Activity (Escherichia coli [4]) was “Active”.
`CN(C)[C@@H]1C(O)=C(C(N)=O)C(=O)[C@@]2(O)C(O)=C3C(=O)c4c(O)cccc4[C@@](C)(O)[C@H]3C[C@@H]12` [TETRACYCLINE] showed an inhibition zone (IZ) (Escherichia coli [5]) of 23 mm, an inhibition zone (IZ) (Escherichia coli [6]) of 32 mm and an inhibition zone (IZ) (Escherichia coli [7]) of 32 mm. It also gave an inhibition zone (IZ) (Escherichia coli [8]) of 34 mm, an inhibition zone (IZ) (Escherichia coli [9]) of 22 mm and an inhibition zone (IZ) (Escherichia coli [10]) of 26 mm. The inhibition zone (IZ) (Escherichia coli [11]) was 30 mm, the inhibition zone (IZ) (Escherichia coli [12]) was 34 mm and the inhibition zone (IZ) (Escherichia coli [13]) was 23 mm. For the same compound, the inhibition zone (IZ) (Escherichia coli [14]) was 32 mm, the inhibition zone (IZ) (Escherichia coli [15]) was 32 mm and the inhibition zone (IZ) (Escherichia coli [16]) was 34 mm.
With `COc1cc(Cc2cnc(N)nc2N)cc(OC)c1OC` [TRIMETHOPRIM] the inhibition zone (IZ) (Escherichia coli [17]) was 30 mm, the inhibition zone (IZ) (Escherichia coli [18]) was 42 mm and the inhibition zone (IZ) (Escherichia coli [19]) was 36 mm. For the same compound, the IZ (Escherichia coli [20]) was 26 mm, the MBC (Escherichia coli [21]) was 8 µg/mL (≈ 27.6 µM) and the MIC (Escherichia coli [21]) was 2 µg/mL (≈ 6.89 µM). For the same compound, the MBC (Escherichia coli [22]) was 1 µg/mL (≈ 3.44 µM), the MIC (Escherichia coli [22]) was 0.25 µg/mL (≈ 0.861 µM) and the MBC (Escherichia coli [23]) was 4 µg/mL (≈ 13.8 µM). For the same compound, the MIC (Escherichia coli [23]) was 2 µg/mL (≈ 6.89 µM), the MBC (Escherichia coli [24]) was 1 µg/mL (≈ 3.44 µM) and the MIC (Escherichia coli [24]) was 0.5 µg/mL (≈ 1.72 µM). It also gave an inhibition zone (IZ) (Escherichia coli [25]) of 44 mm, an inhibition zone (IZ) (Escherichia coli [26]) of 24 mm and an inhibition zone (IZ) (Escherichia coli [27]) of 31 mm. It also gave an inhibition zone (IZ) (Escherichia coli [28]) of 32 mm, an inhibition zone (IZ) (Escherichia coli [29]) of 36 mm and an IZ (Escherichia coli [30]) of 38 mm. For the same compound, the IZ (Escherichia coli [31]) was 33 mm and the IZ (Escherichia coli [32]) was 40 mm.
